Values after ≈ are worked out from the molar mass of the structure shown.
Tests used:
Staphylococcus aureus [1] = assay: Antibacterial activity against methicillin-resistant Staphylococcus aureus SR3637 infected in JCL/ICR mouse systemic infection model assessed as mortality administered as iv measured over 7 days; format: functional; settings: 168 h
Summary of the method: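 Five-week-old male JCL/ICR mice (20–25 g), five per group. Infected intraperitoneally with 0.5 or 1.0 mL bacterial suspension (about 100× LD50). Intravenous dosing 1 h post-infection. Mortality followed 7 days; ED50 with 95% confidence limits by logit method.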

Enterococcus faecium [2] = assay: Ratio of linezolid MIC to compound MIC for Enterococcus faecium SR7940 clinical isolate; format: functional
Haemophilus influenzae [3] = assay: Ratio of eperezolid MIC to compound MIC for Haemophilus influenzae SR27914 clinical isolate; format: functional
Enterococcus faecalis [4] = assay: Ratio of linezolid MIC to compound MIC for Enterococcus faecalis SR1004 clinical isolate; format: functional
Moraxella catarrhalis [5] = assay: Antibacterial activity against Moraxella catarrhalis SR26840 clinical isolate assessed as growth inhibition by CLSI broth microdilution method; format: functional
Summary of the method: (§1)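 MIC by CLSI broth microdilution in cation-adjusted Mueller-Hinton broth; S. pneumoniae medium supplemented with 5% lysed horse blood.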

Haemophilus influenzae [6] = assay: Antibacterial activity against Haemophilus influenzae SR27914 clinical isolate assessed as growth inhibition by CLSI broth microdilution method; format: functional
Summary of the method: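 MIC by CLSI broth microdilution using Haemophilus test medium.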

Staphylococcus aureus [7] = assay: Ratio of eperezolid MIC to compound MIC for Staphylococcus aureus Smith; format: functional
Cytochrome P450 2C9 = Cytochrome P450 2C9 (Homo sapiens, UniProt P11712); assay: Inhibition of human CYP2C9 assessed as tolbutamide hydroxylation after 20 mins by LC/MS/MS analysis; format: ADME
Cytochrome P450 2C9, sequence (P11712 whole entry): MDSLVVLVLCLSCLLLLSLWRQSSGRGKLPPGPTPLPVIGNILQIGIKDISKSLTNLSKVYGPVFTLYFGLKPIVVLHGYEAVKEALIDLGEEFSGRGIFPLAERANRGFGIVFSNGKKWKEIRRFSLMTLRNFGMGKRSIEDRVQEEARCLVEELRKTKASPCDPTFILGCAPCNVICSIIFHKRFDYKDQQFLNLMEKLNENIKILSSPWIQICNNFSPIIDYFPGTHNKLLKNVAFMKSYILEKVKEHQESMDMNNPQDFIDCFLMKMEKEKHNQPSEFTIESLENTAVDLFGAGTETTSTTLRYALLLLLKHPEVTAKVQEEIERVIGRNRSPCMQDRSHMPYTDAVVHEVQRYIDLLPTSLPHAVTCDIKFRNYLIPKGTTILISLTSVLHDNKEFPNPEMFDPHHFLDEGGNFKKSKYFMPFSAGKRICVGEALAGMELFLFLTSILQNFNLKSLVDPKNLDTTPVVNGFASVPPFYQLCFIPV
Summary of the method: (§2)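 Human liver microsomes (0.2 mg protein/mL) with 1 mM NADPH in 50 mM HEPES pH 7.4, 10 mM MgCl2, 0.1 mM EDTA. After centrifugation, supernatant metabolite measured by LC/MS/MS. Standard curve from authentic metabolite cocktail added to unincubated reaction mix.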

Enterococcus faecium [8] = assay: Antibacterial activity against Enterococcus faecium SR7940 clinical isolate assessed as growth inhibition by CLSI broth microdilution method; format: functional; summary of the method: as §1
Cytochrome P450 1A2 = target: T1, Cytochrome P450 1A2 (Homo sapiens, UniProt P05177); assay: Inhibition of human CYP1A2 assessed as ethoxyresorufin O-deethylation after 20 mins by fluorescence plate reader analysis; format: ADME
T1 sequence (P05177 whole entry): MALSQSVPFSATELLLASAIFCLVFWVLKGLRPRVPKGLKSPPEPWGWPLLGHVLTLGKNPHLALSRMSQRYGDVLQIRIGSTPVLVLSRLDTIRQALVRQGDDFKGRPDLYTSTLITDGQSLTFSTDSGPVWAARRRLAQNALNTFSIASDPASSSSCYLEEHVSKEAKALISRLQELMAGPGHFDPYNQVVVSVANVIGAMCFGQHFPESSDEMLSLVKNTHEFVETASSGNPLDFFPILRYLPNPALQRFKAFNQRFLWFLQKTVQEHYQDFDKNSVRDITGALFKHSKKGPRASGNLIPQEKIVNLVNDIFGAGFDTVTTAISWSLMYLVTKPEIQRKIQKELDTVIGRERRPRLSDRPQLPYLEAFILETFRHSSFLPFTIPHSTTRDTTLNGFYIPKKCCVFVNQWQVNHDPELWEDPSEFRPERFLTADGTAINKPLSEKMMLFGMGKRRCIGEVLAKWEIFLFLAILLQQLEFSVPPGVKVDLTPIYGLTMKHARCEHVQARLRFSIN
Summary of the method: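 Human liver microsomes (0.2 mg protein/mL) with 1 mM NADPH in 50 mM HEPES pH 7.4, 10 mM MgCl2, 0.1 mM EDTA. After centrifugation, supernatant read on a fluorescence plate reader. Standard curve from authentic metabolite added to unincubated reaction mix.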

Staphylococcus aureus [9] = assay: Ratio of eperezolid MIC to compound MIC for Staphylococcus aureus SR20549 clinical isolate; format: functional
Enterococcus faecium [10] = assay: Ratio of eperezolid MIC to compound MIC for Enterococcus faecium SR7940 clinical isolate; format: functional
Streptococcus pneumoniae [11] = assay: Ratio of linezolid MIC to compound MIC for Streptococcus pneumoniae SR26207 clinical isolate; format: functional
Enterococcus faecalis [12] = assay: Antibacterial activity against Enterococcus faecalis SR1004 clinical isolate assessed as growth inhibition by CLSI broth microdilution method; format: functional; summary of the method: as §1
Cytochrome P450 2D6 = Cytochrome P450 2D6 (Homo sapiens, UniProt P10635); assay: Inhibition of human CYP2D6 assessed as dextromethorphan O-demethylation after 20 mins by LC/MS/MS analysis; format: ADME; summary of the method: as §2
Cytochrome P450 2D6, sequence (P10635 whole entry): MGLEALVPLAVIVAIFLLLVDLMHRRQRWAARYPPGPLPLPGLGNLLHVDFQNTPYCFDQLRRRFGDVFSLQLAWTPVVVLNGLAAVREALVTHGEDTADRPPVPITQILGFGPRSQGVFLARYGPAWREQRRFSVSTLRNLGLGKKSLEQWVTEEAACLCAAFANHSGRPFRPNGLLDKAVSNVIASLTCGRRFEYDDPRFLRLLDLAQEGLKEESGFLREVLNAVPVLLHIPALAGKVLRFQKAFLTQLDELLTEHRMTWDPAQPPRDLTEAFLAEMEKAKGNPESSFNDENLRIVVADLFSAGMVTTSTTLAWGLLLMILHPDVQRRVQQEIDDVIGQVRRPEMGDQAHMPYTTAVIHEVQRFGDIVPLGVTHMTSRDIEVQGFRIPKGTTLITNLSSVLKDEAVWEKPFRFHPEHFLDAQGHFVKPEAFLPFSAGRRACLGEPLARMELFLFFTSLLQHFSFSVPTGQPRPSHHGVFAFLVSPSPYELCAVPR

Staphylococcus aureus [13] = assay: Antibacterial activity against methicillin-resistant Staphylococcus aureus SR3637 assessed as growth inhibition by CLSI broth microdilution method; format: functional
Summary of the method: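 MIC by CLSI broth microdilution in cation-adjusted Mueller-Hinton broth. Lowest concentration inhibiting growth taken as MIC.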

Staphylococcus aureus [14] = assay: Antibacterial activity against methicillin-resistant Staphylococcus aureus SR3637 infected in JCL/ICR mouse systemic infection model assessed as mortality administered as po measured over 7 days; format: functional; settings: 168 h
Summary of the method: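 Five-week-old male JCL/ICR mice (20–25 g), five per group. Infected intraperitoneally with 0.5 or 1.0 mL bacterial suspension (about 100× LD50). Oral dosing 1 h post-infection. Mortality followed 7 days; ED50 with 95% confidence limits by logit method.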

Streptococcus pneumoniae [15] = assay: Ratio of eperezolid MIC to compound MIC for Streptococcus pneumoniae SR26207 clinical isolate; format: functional
MAO-B = target: T2, MAO-B (Rattus norvegicus, UniProt P19643); assay: Inhibition of MAO-B in rat forebrain using [14C]PEA as substrate at 30 uM incubated for 20 mins prior to substrate addition measured after 10 mins by liquid scintillation counting analysis relative to control; format: tissue-based; settings: probe [14C]PEA
T2 sequence (P19643 whole entry): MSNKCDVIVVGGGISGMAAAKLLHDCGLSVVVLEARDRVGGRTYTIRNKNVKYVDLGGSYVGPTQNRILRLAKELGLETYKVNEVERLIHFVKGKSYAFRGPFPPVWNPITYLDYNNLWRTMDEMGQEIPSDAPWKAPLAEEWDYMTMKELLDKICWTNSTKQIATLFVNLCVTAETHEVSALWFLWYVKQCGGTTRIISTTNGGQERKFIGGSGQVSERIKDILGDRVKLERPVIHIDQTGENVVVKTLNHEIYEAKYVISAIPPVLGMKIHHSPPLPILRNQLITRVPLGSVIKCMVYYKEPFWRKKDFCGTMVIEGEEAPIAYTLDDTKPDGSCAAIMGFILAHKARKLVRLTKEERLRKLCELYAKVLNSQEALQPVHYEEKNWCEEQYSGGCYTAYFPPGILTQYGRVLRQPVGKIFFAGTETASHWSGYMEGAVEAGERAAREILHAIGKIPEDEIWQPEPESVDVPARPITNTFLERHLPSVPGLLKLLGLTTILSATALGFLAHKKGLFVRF

Moraxella catarrhalis [16] = assay: Ratio of eperezolid MIC to compound MIC for Moraxella catarrhalis SR26840 clinical isolate; format: functional
Staphylococcus aureus [17] = assay: Antibacterial activity against Staphylococcus aureus Smith assessed as growth inhibition by CLSI broth microdilution method; format: functional; summary of the method: as §1
Staphylococcus aureus [18] = assay: Ratio of linezolid MIC to compound MIC for Staphylococcus aureus Smith; format: functional
Enterococcus faecalis [19] = assay: Ratio of eperezolid MIC to compound MIC for Enterococcus faecalis SR1004 clinical isolate; format: functional

| SMILES | ED50 (Staphylococcus aureus [1]) | Ratio (Enterococcus faecium [2]) | Ratio (Haemophilus influenzae [3]) | Ratio (Enterococcus faecalis [4]) | MIC (Moraxella catarrhalis [5]) | MIC (Haemophilus influenzae [6]) | Ratio (Staphylococcus aureus [7]) | IC50 (Cytochrome P450 2C9) | MIC (Enterococcus faecium [8]) | IC50 (Cytochrome P450 1A2) | Ratio (Staphylococcus aureus [9]) | Ratio (Enterococcus faecium [10]) | Ratio (Streptococcus pneumoniae [11]) | MIC (Enterococcus faecalis [12]) | IC50 (Cytochrome P450 2D6) | MIC (Staphylococcus aureus [13]) | ED50 (Staphylococcus aureus [14]) | Ratio (Streptococcus pneumoniae [15]) | inhibition at 10 min, 30 µM (MAO-B) | Ratio (Moraxella catarrhalis [16]) | also measured |
| --- | --- | --- | --- | --- | --- | --- | --- | --- | --- | --- | --- | --- | --- | --- | --- | --- | --- | --- | --- | --- | --- |
| COC(=S)NC[C@H]1CN(c2ccc(N3CCNN(C(=O)CO)CC3)c(F)c2)C(=O)O1 | 0.94 mg/kg | 4 | 4 | 4 | 2 µg/mL (≈ 4.53 µM) | 4 µg/mL (≈ 9.06 µM) | 4 | > 20 µM | 0.25 µg/mL (≈ 0.566 µM) | > 20 µM | 4 | 4 | 4 | 0.5 µg/mL (≈ 1.13 µM) | > 20 µM | 0.25 µg/mL (≈ 0.566 µM) | 1.05 mg/kg | 4 | 10.1% | 4 | MIC (Staphylococcus aureus [17]): 0.25 µg/mL (≈ 0.566 µM); Ratio (Staphylococcus aureus [18]): 4; Ratio (Enterococcus faecalis [19]): 4 |
| COC(=S)NC[C@H]1CN(c2cc(F)c(N3CCNN(C(=O)CO)CC3)c(F)c2)C(=O)O1 | 0.77 mg/kg | 4 | 4 | 4 | 1 µg/mL (≈ 2.18 µM) | 4 µg/mL (≈ 8.71 µM) | 4 | > 20 µM | 0.25 µg/mL (≈ 0.544 µM) | > 20 µM | 4 | 4 | 4 | 0.25 µg/mL (≈ 0.544 µM) | > 20 µM | 0.25 µg/mL (≈ 0.544 µM) | 2.07 mg/kg | 4 | 10.6% | 4 | MIC (Staphylococcus aureus [17]): 0.25 µg/mL (≈ 0.544 µM); Ratio (Staphylococcus aureus [18]): 4; Ratio (Enterococcus faecalis [19]): 4 |

From ChEMBL document CHEMBL2375276, “Antibacterial oxazolidinone analogues having a N-hydroxyacetyl-substituted seven-membered [1,2,5]triazepane or [1,2,5]oxadiazepane C-ring unit” (Eur J Med Chem, 2013)
